Series [1] can be described thus: Half life in rat brain homogenate by RP-HPLC analysis. The class given is ADME, tissue-based. A digest of the protocol:
(§1)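 Peptides are incubated at 37 °C with rat brain homogenate as the protease source. Samples taken at 0, 7.5, 15, 22.5, 30 and 60 min are analysed by RP-HPLC to derive the degradation rate constant k and the half-life. Three independent experiments in duplicate; mean ± SEM.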

The subject of series [2] is Mus musculus. In words: Antinociceptive activity in icv dosed mouse assessed as inhibition of EM-2-induced jumping by hot-plate test. The class given is functional, organism-based. A digest of the protocol: (§2)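 Hot-plate test in mice. Peptides are dissolved in DMSO, diluted with saline and given icv into the left ventricle (0.1–10 µg/animal). The read-out is latency to jumping, expressed as %MPE = (test − control latency)/(cut-off − control latency) × 100, with a 240 s cut-off. 10 mice per group.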

Series [3] relates to Mus musculus. The series is described as follows: Antidepressant activity in icv dosed mouse assessed as reduction in immobility time measured 10 mins post-dose by forced swim test. The class given is functional, organism-based. In a few lines: (§3)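 Mice given a vehicle or peptide icv, then 20 min before testing kept in small individual cages at 22 ± 1 °C. The test begins 10 min after injection: groups of four swim for 6 min in Plexiglas cylinders (14 cm internal diameter) holding water at 22 ± 1 °C to 12 cm depth. Total immobility is scored by an automated system. Dose range 0.3–10 µg/animal; 10 mice per group.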

Series [4] addresses Kappa-type opioid receptor (Cavia porcellus, UniProt P41144). The series is described as follows: Displacement of [3H]nor-BNI from KOR in guinea pig brain membranes. The class given is cell membranes, Membrane. For orientation: In a radioligand displacement assay an active substance lowers the binding of a labelled ligand.
For series [5], the system named is Mus musculus. The series is described as follows: Antidepressant activity in mouse assessed as reduction in immobility time at 3 to 10 ug, icv measured 10 mins post-dose by forced swim test. The class given is functional, organism-based. A digest of the protocol:
as §3

Series [6] concerns Mus musculus. The series is described as follows: Antinociceptive activity in mouse assessed as inhibition of EM-2-induced jumping at 3 ug, icv co-administered with beta-funaltrexamine by hot-plate test. The class given is functional, organism-based. In a few lines: (§4)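 Hot-plate jumping latency in mice given the peptide at 3 µg/animal icv together with β-FNA (1 µg/animal), naltrindole (1 µg/animal) or nor-BNI (5 µg/animal, per the figure legend). Result is expressed as %MPE with a 240 s cut-off; 10 mice per group; one-way ANOVA with Student–Newman–Keuls.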

Series [7] has as its system Mus musculus. In words: Antidepressant activity in mouse assessed as reduction in immobility time at 3 ug, icv co-administered with beta-funaltrexamine measured 10 mins post-dose by forced swim test. The class given is functional, organism-based. In a few lines:
(§5)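 Forced swim test in mice with the peptide at 3 µg/animal icv, co-injected with β-FNA (1 µg/animal), naltrindole (1 µg/animal) or nor-BNI (5 µg/animal). Swim starts 10 min after injection; 6-min session in water at 22 ± 1 °C; automated scoring of total immobility; 10 mice per group.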

Series [8] addresses Delta-type opioid receptor (Rattus norvegicus, UniProt P33533). In words: Displacement of [3H](Ile5,6)deltorphin-2 from DOR in rat brain membranes. The class given is cell membranes, Membrane. In a few lines:
(§6)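 Competitive binding on rat brain membranes: displacement of [³H]DAMGO (MOR) or [³H][Ile5,6]deltorphin-2 (DOR), reported as IC50. Three independent experiments, each run in duplicate, given as mean ± SEM. The DOR/MOR ratio is calculated from these IC50 values.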

In another series the target is Mu-type opioid receptor (Rattus norvegicus, UniProt P33535). The series is described as follows: Displacement of [3H]DAMGO from MOR in rat brain membranes. The class given is cell membranes, Membrane. In a few lines: as §6
Series [9] has as its system Mus musculus. In words: Antinociceptive activity in mouse assessed as inhibition of EM-2-induced jumping at 3 ug, icv co-administered with nor-binaltorphimine by hot-plate test. The class given is functional, organism-based. A digest of the protocol: as §4
Series [10] has as its system Mus musculus. The series is described as follows: Antidepressant-like activity in mouse assessed as horizontal locomotor activity at 3 ug, icv measured […] post-dose by locomotor activity assay. The class given is organism-based. The following applies: in vivo, icv_or_intrathecal, 20 min.
For series [11], the system named is Mus musculus. In words: Antidepressant activity in mouse assessed as reduction in immobility time at 3 ug, icv measured 10 mins post-dose by tail suspension test. The class given is functional, organism-based. In a few lines: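 Tail suspension: mice held 20 min beforehand in small individual cages. Ten minutes after an icv injection of vehicle or peptide (3 µg/animal), each mouse is suspended by the tail with adhesive tape and immobility is recorded. 10 mice per group.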

Series [12] has as its system Mus musculus. The series is described as follows: Antidepressant activity in mouse assessed as reduction in immobility time at 3 ug, icv co-administered with naltrindole measured 10 mins post-dose by forced swim test. The class given is functional, organism-based. In a few lines: as §5
The species named for series [13] is Rattus norvegicus. In words: Selectivity ratio of IC50 for DOR in rat brain membranes to IC50 for MOR in rat brain membranes. The class given is cell membranes. In a few lines: as §6
A further series concerns Brain. The series is described as follows: Stability in rat brain homogenate assessed as degradation rate constant measured up to 60 mins by RP-HPLC analysis. Conditions: 1 h. The class given is ADME, tissue-based. In a few lines:
as §1

The species entered for series [14] is Rattus norvegicus. The series is described as follows: Selectivity ratio of IC50 for KOR in guinea pig brain membranes to IC50 for MOR in rat brain membranes. The class given is cell membranes. In a few lines: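 Ratio of the KOR IC50, from displacement of [³H]nor-BNI in guinea pig brain membranes, to the MOR IC50, from displacement of [³H]DAMGO in rat brain membranes. Three independent experiments in duplicate.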

The subject of series [15] is Mus musculus. In words: Antidepressant activity in mouse assessed as reduction in immobility time at 3 ug, icv co-administered with nor-binaltorphimine measured 10 mins post-dose by forced swim test. The class given is functional, organism-based. In a few lines:
as §5

For series [16], the system named is Mus musculus. In words: Antinociceptive activity in mouse assessed as inhibition of EM-2-induced jumping at 3 ug, icv co-administered with naltrindole by hot-plate test. The class given is functional, organism-based. A digest of the protocol: as §4
A general note: In hot-plate and tail-flick tests a longer latency is read as antinociception.

The subject of series [17] is Mus musculus. In words: Toxicity in mouse assessed as increase in immobility time at >3 ug, icv by forced swim test. The class given is organism-based. The following applies: in vivo, icv_or_intrathecal.
Series [18] deals with Mus musculus. In words: Antidepressant activity in mouse assessed as reduction in immobility time at 3 ug, icv measured 10 mins post-dose by forced swim test. The class given is functional, organism-based. A digest of the protocol:
as §3

For series [19], the system named is Mus musculus. The series is described as follows: Toxicity in mouse assessed as mortality at >3 ug, icv. The class given is organism-based. Conditions: in vivo, icv_or_intrathecal.
The test system of series [20] is Mus musculus. In words: Antinociceptive activity in mouse assessed as inhibition of EM-2-induced jumping at 3 ug, icv by hot-plate test. The class given is functional, organism-based. A digest of the protocol:
as §2

Series [21] has as its system Mus musculus. In words: Antinociceptive activity in mouse assessed as inhibition of EM-2-induced jumping at 1 ug, icv by hot-plate test. The class given is functional, organism-based.

Activity calls are given as the source filed them.

As a reminder, the half-life is how long it takes for the measured level to halve. Higher therefore signals slow loss. For orientation: IC50 means the concentration that gives 50% inhibition. Read a high IC50 as weaker potency.

Delta-type opioid receptor, sequence (P33533 whole entry): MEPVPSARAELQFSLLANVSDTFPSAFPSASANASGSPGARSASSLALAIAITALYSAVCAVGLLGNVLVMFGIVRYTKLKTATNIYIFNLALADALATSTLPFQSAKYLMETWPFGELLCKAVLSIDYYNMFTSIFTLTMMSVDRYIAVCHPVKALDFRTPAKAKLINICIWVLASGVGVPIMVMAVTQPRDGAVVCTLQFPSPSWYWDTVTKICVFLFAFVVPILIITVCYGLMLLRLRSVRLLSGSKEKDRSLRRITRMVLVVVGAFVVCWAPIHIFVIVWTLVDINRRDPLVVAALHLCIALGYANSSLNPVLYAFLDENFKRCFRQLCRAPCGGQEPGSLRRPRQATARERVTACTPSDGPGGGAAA
Kappa-type opioid receptor, sequence (P41144 whole entry): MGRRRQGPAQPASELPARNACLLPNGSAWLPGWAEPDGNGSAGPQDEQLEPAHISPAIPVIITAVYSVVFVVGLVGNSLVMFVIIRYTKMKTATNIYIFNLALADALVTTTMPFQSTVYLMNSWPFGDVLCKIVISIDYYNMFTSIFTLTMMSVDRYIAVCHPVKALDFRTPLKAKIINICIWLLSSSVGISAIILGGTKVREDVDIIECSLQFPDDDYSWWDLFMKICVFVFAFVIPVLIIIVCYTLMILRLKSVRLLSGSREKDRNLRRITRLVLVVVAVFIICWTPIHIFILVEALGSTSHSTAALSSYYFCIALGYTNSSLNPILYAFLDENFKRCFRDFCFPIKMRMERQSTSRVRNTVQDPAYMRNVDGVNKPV
Mu-type opioid receptor, sequence (P33535 whole entry): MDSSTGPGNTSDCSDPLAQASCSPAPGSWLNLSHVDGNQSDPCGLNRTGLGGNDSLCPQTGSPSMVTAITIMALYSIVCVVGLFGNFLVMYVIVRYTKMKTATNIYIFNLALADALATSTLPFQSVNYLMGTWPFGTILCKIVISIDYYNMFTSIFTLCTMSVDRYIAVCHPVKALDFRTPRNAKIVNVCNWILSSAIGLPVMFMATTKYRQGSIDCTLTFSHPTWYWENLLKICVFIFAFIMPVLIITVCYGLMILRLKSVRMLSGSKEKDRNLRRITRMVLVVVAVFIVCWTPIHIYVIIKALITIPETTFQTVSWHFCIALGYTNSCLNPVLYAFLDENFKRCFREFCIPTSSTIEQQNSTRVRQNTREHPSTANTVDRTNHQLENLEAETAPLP

`NC(=O)[C@H](Cc1ccccc1)NC(=O)[C@H](Cc1ccccc1)NC(=O)[C@@H]1CCCN1C(=O)[C@@H](N)Cc1ccc(O)cc1` [ENDOMORPHIN 2] displayed a half-life in [1] of 6 min.

Regarding `NC(=O)[C@H](Cc1ccccc1)NC(=O)[C@H](Cc1ccccc1)NC(=O)[C@H]1CN(C(=O)[C@@H](N)Cc2ccc(O)cc2)C[C@@H]1c1ccccc1` (mixture of isomers), the inhibition result with Mus musculus [2] is “Dose-dependent effect”. The Activity entry was “Dose-dependent effect” in the series with Mus musculus [3] and “Non-toxic” in the series with Mus musculus [10]. In addition, the results for the 50% inhibitory concentration (IC50) (in series [4]; in series [8]; on Mu-type opioid receptor) were 27.1 nM, 9.06 nM and 0.85 nM, respectively. The outcome in the series on Mus musculus [5], in the series on Mus musculus [7] and in the series with Mus musculus [11] was Active. The inhibition result with Mus musculus [6] is “inactive”. The molecule also showed a half-life in [1] of 32.5 min. Further, the inhibition result with Mus musculus [9] and with Mus musculus [16] was “Active” each time. The outcome in the series on Mus musculus [12] and in the series on Mus musculus [15] was inactive. Moreover, the values for the Ratio IC50 in the series filed under Rattus norvegicus [13] and in the series filed under Rattus norvegicus [14] were 10.7 and 31.9, respectively. Also, the K with Brain is 0.0212 min⁻¹.

In the case of `NC(=O)[C@H](Cc1ccccc1)NC(=O)[C@H](Cc1ccccc1)NC(=O)[C@@H]1CN(C(=O)[C@@H](N)Cc2ccc(O)cc2)C[C@H]1c1ccccc1` (mixture of isomers), the IC50 in series [4] is more than 1000 nM; in series [8] it was more than 1000 nM; at Mu-type opioid receptor, 2.91 nM. Moreover, the Activity result with Mus musculus [17] and in the series with Mus musculus [19] was “Toxic” each time. Also, in [1], the half-life is 38.3 min. In addition, the result with Mus musculus [18] and with Mus musculus [11] was inactive. Further, the Ratio IC50 in the series listed under Rattus norvegicus [13] and in the series filed under Rattus norvegicus [14] was more than 1000 each time. The K in the series with Brain came to 0.018 min⁻¹. The inhibition result in the series with Mus musculus [20] is “inactive”.

With `Oc1ccc2c3c1O[C@H]1c4[nH]c5c(c4C[C@@]4(O)[C@@H](C2)N(CC2CC2)CC[C@]314)C[C@@]1(O)[C@H]2Cc3ccc(O)c4c3[C@@]1(CCN2CC1CC1)[C@H]5O4`, the inhibition result with Mus musculus [21] is “inactive”.

On to `Oc1ccc2c3c1O[C@H]1c4[nH]c5ccccc5c4C[C@@]4(O)[C@@H](C2)N(CC2CC2)CC[C@]314`, for which the inhibition entry in the series on Mus musculus [21] was “inactive”.

For `COC(=O)/C=C/C(=O)N[C@@H]1CC[C@@]2(O)[C@H]3Cc4ccc(O)c5c4[C@@]2(CCN3CC2CC2)[C@H]1O5`, the inhibition entry with Mus musculus [21] is “inactive”.

The record behind these values is ChEMBL document CHEMBL3351959, “Antinociceptive and antidepressant-like action of endomorphin-2 analogs with proline surrogates in position 2” (Bioorg Med Chem, 2014).
